Responding, Activity and ED50 data for three compounds are collected here from ChEMBL document CHEMBL1123406, “Synthesis and evaluation of 2,3-dihydrobenzofuran analogues of the hallucinogen 1-(2,5-dimethoxy-4-methylphenyl)-2-aminopropane: drug discrimination studies in rats” (1986).

Activity calls are given as the source filed them. No cut-off for these calls is given here.

Test [1] deals with Rattus norvegicus. Briefly: Percentage responding on LSD lever at dose 4.0 mg/kg. It is filed as functional. The method, boiled down:
(§1)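 Male Sprague–Dawley rats (200-240 g, housed singly) trained in a two-lever operant task to discriminate ip saline from LSD tartrate 0.08 mg/kg. Reinforcement was 45 mg food pellets on an FR50 schedule, with 15-min daily training sessions. Test drugs were given 30 min before testing. A test ended at 50 responses on either lever or at 5 min; rats not completing 50 presses were scored disrupted and excluded.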

Test [2] deals with Rattus norvegicus. Briefly: Number of rats responding on LSD lever/number of rats treated at dose 4.0 mg/kg; 5/8. It is filed as functional, organism-based. Also noted: dose 4 mg/kg. The method, boiled down: as §1
Test [3] relates to Rattus norvegicus. Put plainly: Percentage responding on LSD lever at dose 0.25 mg/kg. It is filed as functional. In outline: as §1
Test [4] has as its system Rattus norvegicus. Put plainly: Number of rats responding on LSD lever/number of rats treated at dose 0.25 mg/kg; 1/8. Also noted: dose 0.25 mg/kg. It is filed as functional, organism-based. In outline: as §1
Test [5] relates to Rattus norvegicus. Briefly: Number of rats responding on LSD lever/number of rats treated at dose 1.0 mg/kg; 1/8. On the set-up: dose 1 mg/kg. In kind it is functional, organism-based. In outline:
as §1

The subject of test [6] is Rattus norvegicus. Put plainly: Percentage responding on LSD lever at dose 1.0 mg/kg. It is filed as functional. In outline: as §1
Test [7] deals with Rattus norvegicus. Briefly: Number of rats responding on LSD lever/number of rats treated at dose 8.0 mg/kg; 6/8. In kind it is functional, organism-based. Also noted: dose 8 mg/kg. In outline: as §1
In test [8] the test system is Rattus norvegicus. Put plainly: Percentage responding on LSD lever at dose 8.0 mg/kg. In kind it is functional. In outline: as §1
In test [9] the test system is Rattus norvegicus. Briefly: Percentage responding on LSD lever at dose 10.0 mg/kg. In kind it is functional. The method, boiled down:
as §1

The species named for test [10] is Rattus norvegicus. Briefly: Compound was evaluated for the drug discrimination assay and the ED50 (potency) was determined. In kind it is functional. In outline: as §1
The test system of test [11] is Rattus norvegicus. Briefly: Number of rats responding on LSD lever/number of rats treated at dose 10.0 mg/kg; 10/12. In kind it is functional, organism-based. On the set-up: dose 10 mg/kg. In outline: as §1
The test system of test [12] is Rattus norvegicus. Briefly: Percentage responding on LSD lever at dose 3.0 mg/kg. In kind it is functional. In outline: as §1
Test [13] has as its system Rattus norvegicus. Put plainly: Number of rats responding on LSD lever/number of rats treated at dose 4.0 mg/kg; 8/8. In kind it is functional, organism-based. Also noted: dose 4 mg/kg. The method, boiled down: as §1
Test [14] relates to Rattus norvegicus. Briefly: Percentage responding on LSD lever at dose 2.0 mg/kg. In kind it is functional. The method, boiled down: as §1
Test [15] deals with Rattus norvegicus. Briefly: Number of rats responding on LSD lever/number of rats treated at dose 3.0 mg/kg; 8/10. It is filed as functional, organism-based. Also noted: dose 3 mg/kg. In outline: as §1
Test [16] deals with Rattus norvegicus. Briefly: Percentage responding on LSD lever at dose 0.5 mg/kg. It is filed as functional. The method, boiled down:
as §1

In test [17] the test system is Rattus norvegicus. Briefly: Number of rats responding on LSD lever/number of rats treated at dose 0.5 mg/kg; 1/8. In kind it is functional, organism-based. On the set-up: dose 0.5 mg/kg. In outline:
as §1

Test [18] relates to Rattus norvegicus. Put plainly: Number of rats responding on LSD lever/number of rats treated at dose 1.0 mg/kg; 4/8. It is filed as functional, organism-based. On the set-up: dose 1 mg/kg. The method, boiled down: as §1
Test [19] deals with Rattus norvegicus. Briefly: Number of rats responding on LSD lever/number of rats treated at dose 2.0 mg/kg; 6/8. It is filed as functional, organism-based. On the set-up: dose 2 mg/kg. The method, boiled down:
as §1

Test [20] has as its system Rattus norvegicus. Briefly: Percentage responding on LSD lever at dose 16.0 mg/kg. It is filed as functional. The method, boiled down: as §1

As a reminder, the ED50 is the dose that gives a 50% effect, or the effect in half of the subjects. The low end stands for an effect at a small dose, the high end for a need for a large dose. Consider `COc1cc2c(cc1CC(C)N)OCC2` (stereo not drawn), for which the Responding in the test on Rattus norvegicus [1] turned out to be 63%; in the test with Rattus norvegicus [3] it was 13%; in the test on Rattus norvegicus [6] it was 13%; with Rattus norvegicus [8] it was 75%; with Rattus norvegicus [9] it was 83%. Besides, the Activity entry in the test with Rattus norvegicus [2] and in the test on Rattus norvegicus [7] was “Weak activity” each time. Besides, the outcome in the test on Rattus norvegicus [4] and with Rattus norvegicus [5] was inactive. The 50% effect level in the test filed under Rattus norvegicus [10] (ED50) was put at a dose of 2.12 mg/kg. Besides, the outcome with Rattus norvegicus [11] was Active.

As to `COc1cc2c(cc1CC(C)N)OCO2` (stereo not drawn), the Responding in the test with Rattus norvegicus [12] is listed as 80%; in the test with Rattus norvegicus [1], 100%; in the test on Rattus norvegicus [14] it was 75%; with Rattus norvegicus [16], 13%; in the test with Rattus norvegicus [6], 50%. The outcome in the test with Rattus norvegicus [13] and in the test on Rattus norvegicus [15] was Active. For the same compound, the outcome in the test with Rattus norvegicus [17] was inactive. Moreover, the Activity result with Rattus norvegicus [18] and in the test on Rattus norvegicus [19] was “Weak activity” each time. It took a dose of 1.71 mg/kg to reach the 50% effect level in the test filed under Rattus norvegicus [10] (ED50).

Take `COc1cc2c(cc1CC(C)N)OC(C)C2` (stereo not drawn): the Responding is 38% in the test with Rattus norvegicus [1]; 0% in the test with Rattus norvegicus [14]; 0% in the test with Rattus norvegicus [16]; 88% in the test on Rattus norvegicus [20]; 63% in the test with Rattus norvegicus [8]. In the test listed under Rattus norvegicus [10], this compound displayed an ED50 of 5.5 mg/kg.
